Assay results: ChEMBL document CHEMBL4118256, “Second Generation of Mannich Base-Type Derivatives with in Vivo Activity against Trypanosoma cruzi” (J Med Chem, 2018)

How the values were obtained:
[1] = system: Trypanosoma cruzi; test: Trypanocidal activity against Trypanosoma cruzi IRHOD/CO/2008/SN3 DTU 1 epimastigotes after 48 hrs by resazurin dye based assay; type: functional, organism-based; conditions: IRHOD/CO/2008/SN3 DTU 1, 48 h
Outline: (§1)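 Exponential-phase epimastigotes were seeded at 5×10^5 mL^-1 with compounds at 100–0.2 µM (DMSO 0.01% v/v) at 28 °C. After 48 h, resazurin was added for another 24 h. SDS was then added and absorbance read at 570 and 600 nm.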

[2] = system: Trypanosoma cruzi; test: Trypanocidal activity against Trypanosoma cruzi TINF/CH/1956/Tulahuen DTU 6 epimastigotes after 48 hrs by resazurin dye based assay; type: functional, organism-based; conditions: TINF/CH/1956/Tulahuen DTU 6, 48 h; outline: as §1
[3] = Selectivity index, ratio of IC50 for African green monkey Vero cells to IC50 for Trypanosoma cruzi IRHOD/CO/2008/SN3 DTU 1 epimastigotes; type: toxicity; conditions: read-out: Ratio IC50
Outline: (§2)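 SI is Vero IC50 divided by the IC50 for the stated parasite form. For Vero cytotoxicity, cells were seeded at 1.25×10^4 mL^-1 with compounds at 1000–1 µM, incubated 48 h, then given resazurin for a further 24 h (72 h total), with absorbance read at 570/600 nm. Triplicate, four determinations.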

[4] = Selectivity index, ratio of IC50 for African green monkey Vero cells to IC50 for Trypanosoma cruzi TINF/CH/1956/Tulahuen DTU 6 epimastigotes; type: toxicity; conditions: read-out: Ratio IC50; outline: as §2
[5] = system: Vero; test: Cytotoxicity against African green monkey Vero cells assessed as reduction in cell viability after 72 hrs by resazurin dye based assay; conditions: Chlorocebus sabaeus
Outline: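 Vero monkey kidney cells grown at 37 °C, 5 % CO2, in RPMI with 10 % heat-inactivated FBS. Seeded at 1.25 × 10^4 mL-1 with compound at 1000 to 1 µM (DMSO 0.01 % v/v). After 48 h, resazurin added for a further 24 h, then SDS. Absorbance read at 570/600 nm. IC50 from triplicates in four separate determinations.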

[6] = Selectivity index, ratio of IC50 for African green monkey Vero cells to IC50 for Trypanosoma cruzi MHOM/Pe/2011/Arequipa DTU 5 epimastigotes; type: toxicity; conditions: read-out: Ratio IC50; outline: as §2
[7] = system: Trypanosoma cruzi; test: Trypanocidal activity against Trypanosoma cruzi MHOM/Pe/2011/Arequipa DTU 5 epimastigotes after 48 hrs by resazurin dye based assay; type: functional, organism-based; conditions: MHOM/Pe/2011/Arequipa DTU 5, 48 h; outline: as §1
[8] = Selectivity index, ratio of IC50 for African green monkey Vero cells to IC50 for Trypanosoma cruzi IRHOD/CO/2008/SN3 DTU 1 amastigotes infected in African green monkey Vero cells; type: toxicity; conditions: read-out: Ratio IC50; outline: as §2
[9] = system: Trypanosoma cruzi; test: Trypanocidal activity against Trypanosoma cruzi IRHOD/CO/2008/SN3 DTU 1 trypamastigotes derived from infected Balb/c albino mouse after 24 hrs by resazurin dye based assay; type: functional, organism-based; conditions: IRHOD/CO/2008/SN3 DTU 1, 24 h
Outline: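 Bloodstream trypomastigotes taken from mice at peak parasitaemia were seeded at 2×10^6 mL^-1 in RPMI with 10% FBS. Compounds were added at 50–0.2 µM and incubated 24 h at 37 °C, 5% CO2, then with resazurin for 4 h. SDS was added and absorbance read at 570/600 nm. IC50 was fitted; triplicate, four separate determinations.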

[10] = system: Trypanosoma cruzi; test: Trypanocidal activity against Trypanosoma cruzi IRHOD/CO/2008/SN3 DTU 1 amastigotes infected in African green monkey Vero cells after 72 hrs by Giemsa-staining based microscopic assay; type: functional, organism-based; conditions: IRHOD/CO/2008/SN3 DTU 1, Vero
Outline: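 Vero cells were seeded at 1×10^4/well on coverslips. After 24 h they were infected with culture-derived trypomastigotes (MOI 1:10, 24 h), then washed. Compounds were added at 100–0.2 µM (DMSO 0.01% v/v) for 72 h at 37 °C, 5% CO2. Slides were methanol-fixed and Giemsa-stained; amastigotes and infected cells were counted over 500 host cells. IC50 was derived by curve fitting; triplicate wells, four separate determinations.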

[11] = Selectivity index, ratio of IC50 for African green monkey Vero cells to IC50 for Trypanosoma cruzi IRHOD/CO/2008/SN3 DTU 1 trypamastigotes derived from infected Balb/c albino mouse; type: toxicity; conditions: read-out: Ratio IC50; outline: as §2

| SMILES | IC50 [1] [µM] | IC50 [2] [µM] | selectivity ratio [3] | selectivity ratio [4] | IC50 [5] [µM] | selectivity ratio [6] | IC50 [7] [µM] | selectivity ratio [8] | IC50 [9] [µM] | IC50 [10] [µM] | selectivity ratio [11] |
| --- | --- | --- | --- | --- | --- | --- | --- | --- | --- | --- | --- |
| O=C(CCN1CCN(c2ccc(Cl)cc2)CC1)c1ccc(F)c(Cl)c1 | 29.5 | 29.1 | 3.9 | 3.9 | 114 | 2.5 | 45.5 |  |  |  |  |
| O=C(CCN1CCN(c2ccc([N+](=O)[O-])cc2)CC1)c1ccc(F)c(F)c1 | 160 | 53.1 | 0.8 | 2.3 | 122 | 1.4 | 85.2 |  |  |  |  |
| O=C(CCN1CCN(c2ccc(Cl)cc2)CC1)c1ccc(Br)cc1 | 26.4 | 20.9 | 2 | 2.5 | 52.1 | 1.2 | 42.5 |  |  |  |  |
| O=C(CCN1CCN(c2ccc(C(F)(F)F)cc2)CC1)c1ccc(F)c(Cl)c1 | 45 | 29 | 1.7 | 2.6 | 74.5 | 3.4 | 21.6 |  |  |  |  |
| O=C(CCN1CCN(c2ccc(Cl)cc2)CC1)c1ccc(OC(F)(F)F)cc1 | 34.1 | 61.8 | 2.8 | 1.5 | 95.6 | 2.3 | 42.2 |  |  |  |  |
| COc1ccc(C(=O)CCN2CCN(c3ccc(C(F)(F)F)cc3)CC2)cc1 | 32.3 | 44 | 4.2 | 3.1 | 135 | 1.9 | 72.9 |  |  |  |  |
| COc1ccc(C(=O)CCN2CCN(Cc3ccccc3)CC2)cc1OC | 55.2 | 46.2 | 0.9 | 1 | 47.5 | 1.6 | 29.5 |  |  |  |  |
| Cc1ccc(C(=O)CCN2CCN(c3ccc([N+](=O)[O-])cc3)CC2)cc1 | 18.2 | 46.2 | 12.9 | 5.1 | 235 | 8.3 | 28.4 | 9.8 | 25.3 | 24 | 9.3 |
| O=C(CCN1CCN(c2ccc(C(F)(F)F)cc2)CC1)c1ccccc1 | 16.2 | 24.9 | 1 | 0.6 | 15.7 | 1.2 | 12.8 |  |  |  |  |
| O=C(CCN1CCN(c2ccc(C(F)(F)F)cc2)CC1)c1ccc(Br)cc1 | 28.3 | 28.5 | 2.8 | 2.8 | 78.8 | 2.6 | 30 |  |  |  |  |
| COc1ccc(C(=O)CCN2CCN(c3ccc([N+](=O)[O-])cc3)CC2)cc1OC | 174 | 105 | 0.6 | 1 | 105 | 1.1 | 94.5 |  |  |  |  |
| COc1ccc(C(=O)CCN2CCN(Cc3cccc(F)c3)CC2)cc1OC | 48 | 40.8 | 0.5 | 0.6 | 22.4 | 0.5 | 49 |  |  |  |  |
| O=C(CCN1CCN(c2ccc(F)cc2)CC1)c1ccc(C(F)(F)F)cc1 | 66.4 | 60.3 | 0.4 | 0.5 | 28.5 | 0.8 | 36.9 |  |  |  |  |
| O=C(CCN1CCN(c2ccc([N+](=O)[O-])cc2)CC1)c1ccc(Br)cc1 | 39.7 | 46.2 | 2 | 1.7 | 79.8 | 2.9 | 27.2 |  |  |  |  |
| O=C(CCN1CCN(c2ccc([N+](=O)[O-])cc2)CC1)c1ccc(Cl)c(F)c1 | 32.4 | 15.5 | 2.8 | 5.7 | 89.2 | 3.8 | 23.8 |  |  |  |  |
| COc1ccc(C(=O)CCN2CCN(c3ccc(F)cc3)CC2)cc1OC | 61.5 | 103 | 2.8 | 1.7 | 175 | 1.1 | 154 |  |  |  |  |
| O=C(CCN1CCN(c2ccc(F)cc2)CC1)c1ccc(F)c(Cl)c1 | 41.6 | 37.1 | 4.5 | 5 | 185 | 7.3 | 25.3 |  |  |  |  |
| COc1ccccc1N1CCN(CCC(=O)c2ccc(F)cc2)CC1 | 40.5 | 45.6 | 0.6 | 0.5 | 24 | 0.4 | 58.3 |  |  |  |  |
| O=C(CCN1CCN(c2ccc(F)cc2)CC1)c1ccccc1 | 32.9 | 94.1 | 0.4 | 0.1 | 13.4 | 0.2 | 65.7 |  |  |  |  |
| O=C(CCN1CCN(c2ccc(Cl)cc2)CC1)c1ccc(F)c(F)c1 | 13.7 | 46.2 | 6.3 | 1.9 | 86.2 | 5.6 | 15.4 |  |  |  |  |
| O=C(CCN1CCN(c2ccc([N+](=O)[O-])cc2)CC1)c1ccc(OC(F)(F)F)cc1 | 95 | 52.1 | 1 | 1.8 | 93.2 | 2.3 | 41.1 |  |  |  |  |
| Cc1ccc(C(=O)CCN2CCN(c3ccc(C(F)(F)F)cc3)CC2)cc1 | 17.6 | 22.5 | 7.9 | 6.2 | 140 | 9.8 | 14.2 |  |  |  |  |
| O=C(CCN1CCN(c2ccc(F)cc2)CC1)c1ccc(Br)cc1 | 56.8 | 49.5 | 1.8 | 2 | 99.5 | 4.4 | 22.5 |  |  |  |  |
| O=C(CCN1CCN(c2ccc(Cl)cc2)CC1)c1ccc(C(F)(F)F)cc1 | 38.2 | 39.1 | 1.4 | 1.4 | 54.2 | 1 | 52.7 |  |  |  |  |
| COc1ccc(C(=O)CCN2CCN(c3ccc(Cl)cc3)CC2)cc1OC | 43.9 | 36.6 | 4.2 | 5.1 | 185 | 2.1 | 90.3 |  |  |  |  |
| Cc1ccc(C(=O)CCN2CCN(c3ccc(Cl)cc3)CC2)cc1 | 26 | 29.5 | 7.1 | 6.2 | 184 | 5.8 | 31.7 |  |  |  |  |
| COc1ccc(C(=O)CCN2CCN(c3ccc(C(F)(F)F)cc3)CC2)cc1OC | 27.8 | 33.9 | 8.7 | 7.2 | 242 | 4.1 | 59 |  |  |  |  |
| O=C(CCN1CCN(c2ccc(Cl)cc2)CC1)c1ccc(Cl)c(F)c1 | 51.6 | 55.5 | 3.4 | 3.2 | 175 | 4.2 | 42 |  |  |  |  |
| Cc1ccc(C(=O)CCN2CCN(c3ccc(F)cc3)CC2)cc1 | 78.8 | 25 | 0.7 | 2.2 | 55.4 | 1.3 | 43.5 |  |  |  |  |
